Laboratory results taken from PubChem BioAssay AID602159 (Southern Research Specialized Biocontainment Screening …, 2011).

System: HEp-2 RSV CPE, time of addition, CellTiter-Glo viability
Assay: RSV inhibitor time-of-addition profiling, late-stage follow-up, mechanism study for RSV inhibitor project, cell-based, set 2 (AID 602159)
Settings: at 25 µM, stronger effect = higher value
In short: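 Test system: RSV-infected HEp-2 cells / Incubation: compound dosing 1 h pre- to 24 h post-infection, six-day incubation / Doses: single 25 µM compound dose, 0.5% DMSO final / Measure: percent viable cells, compared across compound addition times / Technique: CellTiter-Glo ATP luminescence at day 6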

[1] = measured here: added 1 h before infection
[2] = measured here: added 1 h post infection
[3] = measured here: added 12 h post infection
[4] = measured here: added 24 h post infection

| Structure (SMILES) | viability (added 21 h post infection) [%] | viability (added at infection) [%] | viability [1] [%] | viability [2] [%] | viability [3] [%] | viability [4] [%] |
| --- | --- | --- | --- | --- | --- | --- |
| COCCCNC(=O)c1ccc(Cn2c(=O)c3ccccc3n(Cc3ccc(C(C)C)cc3)c2=O)cc1 | 38.8 | 44 | 49.5 | 42.9 | 43.8 | 31.1 |
| COCCCNC(=O)c1ccc(Cn2c(=O)c3ccccc3n(Cc3ccc([N+](=O)[O-])cc3)c2=O)cc1 | 80.1 | 72.1 | 52.3 | 70.2 | 81.9 | 68 |
| CN(C)c1ccc(Cn2c(=O)n(Cc3ccc(C(=O)NCC4COC4)cc3)c(=O)c3ccccc32)cc1 | 96.4 | 91.3 | 90.1 | 91.6 | 73.2 | 78.7 |
